Measured values gathered from unrelated publications.
Lines come from different studies, so protocols differ.
Observed: cell growth or viability

COC(=O)c1c(C)ncn1CC(c1c[nH]c2ccc(C)cc12)c1c[nH]c2ccc(C)cc12 — CC50 (HaCaT; MTS; 24 h): > 20 µM
C[Si](C)(C)c1cc(C(=O)[C@H](Cc2ccccc2)NC(=O)[C@H](Cc2ccccc2)NC(=O)N2CCOCC2)no1 (mixture of isomers) — CC50 (MRC-5 SV2): > 64 µM
COC(=O)[C@]1(O)C[C@@H](O)[C@@H](O)[C@H](OC(=O)/C=C/c2ccc(O)c(O)c2)C1 — IC50 (WI-38; WST-1): 110 µM
O=C(N[C@@H](Cc1ccccc1)C(=O)c1nccs1)[C@H](Cc1ccccc1)NC(=O)N1CCOCC1 — CC50 (MRC-5 SV2): > 64 µM
CCOC(=O)C(C(C)=O)=C1Sc2nc3ccc(S(=O)(=O)N4CCCC4)cc3nc2S1 — viability (WI-38; MTT; 50 µM; 24 h): 48.2%
O=C(N[C@@H](Cc1ccccc1)C(=O)c1cc(-c2ccccc2)on1)[C@H](Cc1ccccc1)NC(=O)N1CCOCC1 (single isomer, unassigned) — CC50 (MRC-5 SV2): > 64 µM
N#CC(C(=O)Nc1cccc(C(F)(F)F)c1)=C1Sc2nc3ccc(S(=O)(=O)N4CCCC4)cc3nc2S1 — viability (WI-38; MTT; 50 µM; 24 h): 55.4%
CC1(C)CC[C@]2(C)CC[C@]3(C)C(=CC[C@@H]4[C@@]5(C)CC[C@H](O)C(C)(C)[C@@H]5CC[C@]43C)[C@@H]2C1 — IC50 (WI-38; WST-1; 48 h): 103 µM
COc1cccc2c1C(=O)c1c(O)c3c(c(O)c1C2=O)C[C@@](O)(C(=O)CO)C[C@@H]3O[C@H]1C[C@H](N)[C@H](O)[C@H](C)O1 — viability (WI-38; MTT; 100 µM; 24 h): 7.8%
O=C(N[C@@H](CCc1ccccc1)C(=O)c1cc(-c2ccccc2)on1)[C@H](Cc1ccccc1)NC(=O)N1CCOCC1 (single isomer, unassigned) — CC50 (MRC-5 SV2): > 64 µM
O=C1CCCCC1=C1Sc2nc3ccc(S(=O)(=O)N4CCCC4)cc3nc2S1 — viability (WI-38; MTT; 50 µM; 24 h): 61.3%
N=C(N)c1ccc(OCCCCCOc2ccc(C(=N)N)cc2)cc1 — CC50 (HaCaT; MTS; 24 h): > 20 µM
O=C(N[C@@H](Cc1ccccc1)C(=O)c1c[nH]nn1)[C@H](Cc1ccccc1)NC(=O)N1CCOCC1 — CC50 (MRC-5 SV2): > 64 µM
O=c1cc(-c2ccc(O)c(O)c2)oc2cc(O)cc(O)c12 — IC50 (WI-38; WST-1; 48 h): 90.8 µM
O=c1oc2c(O)c(O)cc3c(=O)oc4c(O)c(O)cc1c4c23 — CC50 (CEM-GFP; MTT; 48 h): > 250 µg/mL
Nc1ncnc2c1ncn2[C@@H]1O[C@H](CO)[C@@H](O)[C@H]1O — IC50 (WI-38; WST-1; 48 h): 131 µM
O=C(N[C@@H](Cc1ccccc1)C(=O)c1nc2ccccc2o1)[C@H](Cc1ccccc1)NC(=O)N1CCOCC1 — CC50 (MRC-5 SV2): > 64 µM
O=C(/C=C/c1ccc(O)c(O)c1)O[C@@H]1C[C@](O)(C(=O)O)C[C@@H](O)[C@H]1O — IC50 (WI-38; WST-1; 48 h): 91.2 µM
Cc1cn(CC(c2cn(C)c3ccccc23)c2cn(C)c3ccccc23)nn1 — CC50 (HaCaT; MTS; 24 h): > 20 µM
O=Cc1ccc(CO)o1 — IC50 (WI-38; WST-1; 48 h): 78.3 µM
C[C@@H]1[C@H](O)[C@@H](C)/C=C/C=C/C=C/C=C/C=C/C=C/C=C/[C@H](O[C@@H]2O[C@H](C)[C@@H](O)[C@H](N)[C@@H]2O)C[C@@H]2O[C@](O)(C[C@@H](O)C[C@@H](O)[C@H](O)CC[C@@H](O)C[C@@H](O)CC(=O)O[C@H]1C)C[C@H](O)[C@H]2C(=O)O — CC50 (HaCaT; MTS; 24 h): 7.95 µM
